From ChEMBL document CHEMBL3797041, “Discovery of potent, reversible MetAP2 inhibitors via fragment based drug discovery and structure based drug design-Part 2” (Bioorg Med Chem Lett, 2016) come the findings set out here.

A value given as a limit tells only on which side of the number the result lay.

One data set addresses T1, Cytochrome P450 1A2 (Homo sapiens, UniProt P05177).
T1 sequence (P05177 whole entry): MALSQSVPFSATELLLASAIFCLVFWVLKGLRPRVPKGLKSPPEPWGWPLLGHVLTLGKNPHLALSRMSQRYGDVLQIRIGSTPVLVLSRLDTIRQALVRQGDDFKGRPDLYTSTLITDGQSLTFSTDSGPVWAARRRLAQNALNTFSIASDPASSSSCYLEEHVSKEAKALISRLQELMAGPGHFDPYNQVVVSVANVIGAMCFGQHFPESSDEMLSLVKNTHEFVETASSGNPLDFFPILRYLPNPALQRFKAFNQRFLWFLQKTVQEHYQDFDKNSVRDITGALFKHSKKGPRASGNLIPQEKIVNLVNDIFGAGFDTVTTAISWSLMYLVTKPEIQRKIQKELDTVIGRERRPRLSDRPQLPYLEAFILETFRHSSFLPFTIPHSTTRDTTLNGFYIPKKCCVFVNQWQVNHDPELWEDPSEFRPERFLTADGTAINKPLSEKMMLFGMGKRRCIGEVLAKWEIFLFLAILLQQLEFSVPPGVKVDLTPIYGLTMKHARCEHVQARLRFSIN
The data set is described as follows: Inhibition of human CYP1A2 expressed in Escherichia coli DH5alpha. In kind it is ADME.

In data set [1] the test system is Mus musculus. The data set is described as follows: Toxicity in diet-induced obese mouse model assessed as effect on activity levels at 30 mg/kg, po qd for 7 days. In kind it is organism-based. As to conditions: in vivo, 168 h. The method, boiled down: (§1)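 DIO mice were dosed by oral gavage once daily for 7 days, with a vehicle-dosed cohort as the comparator. Body weight was read relative to the vehicle group, and food intake and activity levels were monitored in dosed and vehicle cohorts. In some studies, animals were first acclimated to gavage for a few weeks, until their weights stopped changing, before dosing began.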

Data set [2] deals with Mus musculus. The data set is described as follows: Toxicity in diet-induced obese mouse model assessed as effect on food intake at 30 mg/kg, po qd for 7 days. The format is organism-based. As to conditions: in vivo, 168 h. The method, boiled down:
as §1

Data set [3] in a line: AUC in Sprague-Dawley rat at 2.9 mg/kg, po. The format is ADME, organism-based. As to conditions: in vivo.
The nature of data set [4]: Oral bioavailability in Sprague-Dawley rat at 2.9 mg/kg. The format is ADME, organism-based. As to conditions: in vivo.
Data set [5] concerns Mus musculus. The data set is described as follows: Antiobesity in diet-induced obese mouse model assessed as decrease in body weight at 30 mg/kg, po qd for 7 days relative to control. As to conditions: 168 h. The format is functional. The method, boiled down: as §1
A further data set has as its system Rattus norvegicus. In words: Volume of distribution in Sprague-Dawley rat at 2.9 mg/kg, po. The format is ADME, organism-based. As to conditions: in vivo.
Data set [6] can be described thus: Half life in Sprague-Dawley rat at 2.9 mg/kg, po. In kind it is ADME, organism-based. As to conditions: in vivo.
Data set [7] in a line: Clearance in Sprague-Dawley rat at 2.9 mg/kg, po. As to conditions: in vivo. The format is ADME, organism-based.

In general, IC50 refers to the concentration that inhibits the measured activity by half. At Cytochrome P450 1A2, `O=C(NCCO)c1ccc(-n2c3ccc(F)cc3c3[nH]ncc32)cc1` gave an IC50 of 7.94 µM.
On Cytochrome P450 1A2, `Fc1ccc2c(c1)c1[nH]ncc1n2-c1cccnc1` showed an IC50 of 0.126 µM. Compared with the last compound, the IC50 is about 63-fold lower.
One may read the AUC as concentration integrated over time. A lower AUC goes with low exposure. The term bioavailability denotes the share of a dose that reaches the circulation, judged against a reference dose that is usually intravenous. The inhibition in vivo is how much of the control response was suppressed. Broadly, the half-life is the time in which the quantity being followed falls by half. Usually CL/F stands for clearance divided by bioavailability, as obtained after extravascular dosing. `Cc1nc2[nH]cnc2cc1-n1c2ccc(F)cc2c2[nH]ncc21`: the Activity result with Mus musculus [1] and in the data set with Mus musculus [2] was “Non-toxic” each time. Further, the exposure (AUC) in data set [3] stood at 2240 ng·h/mL. Also, in [4], the bioavailability was 70%. The same compound showed an IC50 against Cytochrome P450 1A2 of 3.16 µM. Moreover, the inhibition in vivo at 30 mg/kg in the data set with Mus musculus [5] is 4%. Besides, in the data set on Rattus norvegicus, the Vd came out at 1597 mL/kg. In addition, the half-life in data set [6] was 360 min. In data set [7], this compound showed an apparent clearance CL/F of 17.2 mL/min/kg.
Regarding `Cc1c(-n2c3ccc(F)cc3c3[nH]ncc32)cnc2[nH]cnc12`, on Cytochrome P450 1A2, the half-inhibitory concentration (IC50) was > 50.1 µM.
For the compound `Clc1ccc2c3[nH]ncc3n(-c3cccnc3)c2c1`, at Cytochrome P450 1A2, the half-maximal inhibitory concentration (IC50) was 0.0631 µM.
As for `Fc1cc2c3[nH]ncc3n(-c3cccnc3)c2cc1F`, the half-maximal inhibitory concentration (IC50) against Cytochrome P450 1A2 was 0.0501 µM. The IC50 values of the last two compounds are within 1.5-fold of each other.
As for `Cc1cc(C(=O)NCCO)ccc1-n1c2ccc(F)cc2c2[nH]ncc21`, on Cytochrome P450 1A2, the concentration for half-maximal inhibition (IC50) was 7.94 µM. Compared with the last compound, the IC50 is about 160-fold higher.
`Cc1nc2c(cc1-n1c3ccc(F)cc3c3[nH]ncc31)ncn2C` had an IC50 against Cytochrome P450 1A2 of 20 µM.
In the case of `Nc1ncc(-n2c3ccc(F)cc3c3[nH]ncc32)cc1Cl`, 0.158 µM corresponded to half-maximal inhibition on Cytochrome P450 1A2 (IC50). This IC50 is about 130-fold lower than that of the compound before.
